Data: ChEMBL document CHEMBL4130342, “New semi-synthetic analogs of oleuropein show improved anticancer activity in vitro and in vivo” (Eur J Med Chem, 2017)

Experiments:
Mus musculus [1] = experiment: Toxicity in C57BL/6 mouse allografted with mouse B16-F1 cells assessed as effect on mouse survival at 600 ug, ip administered every other day up to day 29; assay type: organism-based; conditions: in vivo
How it was run: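 Male C57BL/6 mice (6-8 wk) were injected sc with 10⁵ B16.F1 cells on day 0. From day 11 they received ip doses in 200 µL PBS every other day, 8 doses in total, with PBS controls. Tumors were caliper-measured every two days and the animals monitored to day 29 for signs of toxicity. Groups of 5.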

PBMC [2] = experiment: Induction of apoptosis in human PBMC assessed as late apoptotic cells at 150 ug/ml after 24 hrs by propidium iodide staining-based flow cytometric method (reference value: 0.6%); assay type: cell-based
PBMC [3] = experiment: Induction of apoptosis in human PBMC assessed as early apoptotic cells at 400 ug/ml after 24 hrs by propidium iodide staining-based flow cytometric method (reference value: 0.1%); assay type: cell-based
PBMC [4] = experiment: Induction of apoptosis in human PBMC assessed as necrotic cells at 300 ug/ml after 24 hrs by propidium iodide staining-based flow cytometric method (reference value: 1%); assay type: cell-based
K562 = experiment: Antiproliferative activity against human K562 cells after 72 hrs by MTT reduction assay; assay type: functional, cell-based; conditions: K562, 72 h
How it was run: (§1)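 MTT reduction assay; adherent lines left to adhere overnight, suspension lines (HL-60, K562) seeded on the day. […] Incubation was 72 h at 37°C, with MTT added for the last 4 h. OD read at 545 nm (reference 690 nm). IC50 from 100(A0-A)/A0=50; means ± SD of 3 independent experiments.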

PBMC [5] = experiment: Induction of apoptosis in human PBMC assessed as late apoptotic cells at 400 ug/ml after 24 hrs by propidium iodide staining-based flow cytometric method (reference value: 0.6%); assay type: cell-based
PBMC [6] = experiment: Induction of apoptosis in human PBMC assessed as early apoptotic cells at 300 ug/ml after 24 hrs by propidium iodide staining-based flow cytometric method (reference value: 0.1%); assay type: cell-based
HCT-116 = experiment: Antiproliferative activity against human HCT116 cells after 72 hrs by MTT reduction assay; assay type: functional, cell-based; conditions: HCT-116, 72 h
How it was run: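 MTT reduction assay; adherent lines left to adhere overnight, suspension lines (HL-60, K562) seeded on the day. Incubation was 72 h at 37°C, with MTT added for the last 4 h.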

HeLa = experiment: Antiproliferative activity against human HeLa cells after 72 hrs by MTT reduction assay; assay type: functional, cell-based; how it was run: as §1
B16-F1 [7] = experiment: Antitumor activity against mouse B16-F1 cells allografted in C57BL/6 mouse assessed as tumor volume at 300 ug, ip administered every other day up to day 29 measured on day 29 post last dose (reference value: 2.83 cm'3); assay type: functional
How it was run: (§2)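 Male C57BL/6 mice, 6-8 weeks old, received 10^5 B16.F1 cells sc in the right flank on day 0. From day 11 (palpable tumors), 5 mice/group were randomized and given ip doses in 200 µL PBS every other day, 8 doses in total, up to day 29. Control group received PBS. Tumors were measured by caliper every two days; volume = 1/2(length × width²).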

Mus musculus [8] = experiment: (§3) In vivo induction of tumor-reactive immune response in C57BL/6 mouse allografted with mouse B16-F1 cells assessed as splenocyte-mediated mouse WEHI 164 cell lysis at 300 ug, ip administered every other day up to day 29 measured on day 29 post last dose by flow cytometric method (reference value: 1.2 to 1.6); assay type: functional
How it was run: (§4)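 Male C57BL/6 mice (6-8 wk) were injected sc in the right flank with 10⁵ B16.F1 cells in PBS on day 0. From day 11, when tumors were palpable, they received ip doses in 200 µL PBS every other day (8 doses; 5 mice/group). On day 29, splenocytes were co-cultured unstimulated with targets at E:T 100:1 for 6 h at 37°C. CD107a/b MFI was read by flow cytometry, 2 mice/group tested individually.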

PBMC [9] = experiment: Induction of apoptosis in human PBMC assessed as late apoptotic cells at 600 ug/ml after 24 hrs by propidium iodide staining-based flow cytometric method (reference value: 0.6%); assay type: cell-based
B16-F1 [10] = experiment: Induction of apoptosis in mouse B16-F1 cells assessed as necrotic cells at 283.90 uM after 24 hrs by propidium iodide staining-based flow cytometric method (reference value: 0.4%); assay type: functional
Mus musculus [11] = experiment: as §3, with “600” for “300”; assay type: functional; how it was run: as §4
SK-BR-3 = experiment: Antiproliferative activity against human SKBR3 cells after 72 hrs by MTT reduction assay; assay type: functional, cell-based; conditions: SK-BR-3, 72 h; how it was run: as §1
PBMC [12] = experiment: Induction of apoptosis in human PBMC assessed as late apoptotic cells at 300 ug/ml after 24 hrs by propidium iodide staining-based flow cytometric method (reference value: 0.6%); assay type: cell-based
PBMC [13] = experiment: Induction of apoptosis in human PBMC assessed as necrotic cells at 600 ug/ml after 24 hrs by propidium iodide staining-based flow cytometric method (reference value: 1%); assay type: cell-based
B16-F1 [14] = experiment: Induction of apoptosis in mouse B16-F1 cells assessed as late apoptotic cells at 283.90 uM after 48 hrs by propidium iodide staining-based flow cytometric method (reference value: 0.5%); assay type: functional
Mus musculus [15] = experiment: as §3, with “splenocyte-mediated NK-sensitive” for “splenocyte-mediated”, “YAC-1” for “WEHI 164”, “1.7)” for “1.6)”; assay type: functional; how it was run: as §4
HL-60 = experiment: Antiproliferative activity against human HL60 cells after 72 hrs by MTT reduction assay; assay type: functional, cell-based; conditions: HL-60, 72 h; how it was run: as §1
PBMC [16] = experiment: Induction of apoptosis in human PBMC assessed as early apoptotic cells at 600 ug/ml after 24 hrs by propidium iodide staining-based flow cytometric method (reference value: 0.1%); assay type: cell-based
Mus musculus [17] = experiment: as §3, with “splenocyte-mediated syngeneic” for “splenocyte-mediated”, “B16-F1” for “WEHI 164”, “600” for “300”, “3.3” for “1.2”, “3.9)” for “1.6)”; assay type: functional; how it was run: as §4
PBMC [18] = experiment: Induction of apoptosis in human PBMC assessed as early apoptotic cells at 150 ug/ml after 24 hrs by propidium iodide staining-based flow cytometric method (reference value: 0.1%); assay type: cell-based
PBMC [19] = experiment: Induction of apoptosis in human PBMC assessed as late apoptotic cells at 500 ug/ml after 24 hrs by propidium iodide staining-based flow cytometric method (reference value: 0.6%); assay type: cell-based
B16-F1 [20] = experiment: Induction of apoptosis in mouse B16-F1 cells assessed as early apoptotic cells at 283.90 uM after 72 hrs by propidium iodide staining-based flow cytometric method (reference value: 0.4%); assay type: functional
B16-F1 [21] = experiment: Antitumor activity against mouse B16-F1 cells allografted in C57BL/6 mouse assessed as tumor volume at 600 ug, ip administered every other day up to day 29 measured on day 29 post last dose (reference value: 2.83 cm'3); assay type: functional; how it was run: as §2
[22] = Antiproliferative activity against human FM3 cells after 72 hrs by MTT reduction assay; assay type: functional, cell-based; how it was run: as §1
B16-F1 [23] = experiment: Induction of apoptosis in mouse B16-F1 cells assessed as late apoptotic cells at 283.90 uM after 24 hrs by propidium iodide staining-based flow cytometric method (reference value: 0.9%); assay type: functional
PBMC [24] = experiment: Induction of apoptosis in human PBMC assessed as necrotic cells at 150 ug/ml after 24 hrs by propidium iodide staining-based flow cytometric method (reference value: 1%); assay type: cell-based

For `C/C=C1/[C@H](O[C@@H]2O[C@H](CO)[C@@H](O)[C@H](O)[C@H]2O)OC=C(C(=O)OC)[C@H]1CC(=O)OCCc1ccc(O)c(O)c1` [OLEUROPEIN], the Activity (Mus musculus [1]) was “Non-Toxic”, the Activity (PBMC [2]) was 1.5% and the Activity (PBMC [3]) was 1.6%. The Activity (PBMC [4]) was 3.9%, the IC50 (K562) was 64.7 µM and the Activity (PBMC [5]) was 3%. For the same compound, the Activity (PBMC [6]) was 1.2%, the IC50 (HCT-116) was 182 to 185 µM and the IC50 (HeLa) was 265 to 276 µM. For the same compound, the Activity (B16-F1 [7]) was 2.41 cm3, the Flu intensity (Mus musculus [8]) was 1.1 - 1.3 and the Activity (PBMC [9]) was 12.4%. The Activity (B16-F1 [10]) was 2.1%, the Flu intensity (Mus musculus [11]) was 2.5 - 2.7 and the IC50 (SK-BR-3) was 160 µM. For the same compound, the Activity (PBMC [12]) was 1.9%, the Activity (PBMC [13]) was 16.4% and the Activity (B16-F1 [14]) was 9.8%. For the same compound, the Flu intensity (Mus musculus [15]) was 2.3 - 2.7, the IC50 (HL-60) was 54.3 µM and the Activity (PBMC [16]) was 6.5%. For the same compound, the Flu intensity (Mus musculus [17]) was 6.6 - 7.5, the Activity (PBMC [18]) was 0.8% and the Activity (PBMC [19]) was 6.3%. It also gave an Activity (B16-F1 [20]) of 22.5%, an Activity (B16-F1 [21]) of 2.33 cm3 and an IC50 [22] of 269 to 275 µM. It also gave an Activity (B16-F1 [23]) of 6.9% and an Activity (PBMC [24]) of 2.5%.
